# Compound activity as filed in PubChem BioAssay.
# Compounds with a hit are over-represented: about 2% of the library has one in this group of screens.
# VIM-2 inh = blocks Pseudomonas aeruginosa VIM-2 metallo-beta-lactamase | purified VIM-2, nitrocefin hydrolysis, epi-absorbance fluorescence | inhibition, % at 5.6 µM | 290,000 compounds, 0.89% hits | AID 1527;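 active = inhibition above the mean of all tested compounds plus 3 SD, cutoff set per screening run, cut at about 7.5% in these data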;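 also: red hydrolysis product quenches plate fluorescence so inhibitors raise well fluorescence; 0% = enzyme with DMSO and 100% = DMSO without enzyme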
# PLCb3 inh = inhibitors of human phospholipase C beta3 | 370,000 compounds, 0.18% hits | Purified PLC-beta3, fluorogenic substrate, fluorescence | AID 720704 | Q01970 | inhibition, % at 12.2 µM;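 also: 0% = median of compound wells on plate and 100% = full blocker control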
# Target sequence (Q01970 whole entry, looked up): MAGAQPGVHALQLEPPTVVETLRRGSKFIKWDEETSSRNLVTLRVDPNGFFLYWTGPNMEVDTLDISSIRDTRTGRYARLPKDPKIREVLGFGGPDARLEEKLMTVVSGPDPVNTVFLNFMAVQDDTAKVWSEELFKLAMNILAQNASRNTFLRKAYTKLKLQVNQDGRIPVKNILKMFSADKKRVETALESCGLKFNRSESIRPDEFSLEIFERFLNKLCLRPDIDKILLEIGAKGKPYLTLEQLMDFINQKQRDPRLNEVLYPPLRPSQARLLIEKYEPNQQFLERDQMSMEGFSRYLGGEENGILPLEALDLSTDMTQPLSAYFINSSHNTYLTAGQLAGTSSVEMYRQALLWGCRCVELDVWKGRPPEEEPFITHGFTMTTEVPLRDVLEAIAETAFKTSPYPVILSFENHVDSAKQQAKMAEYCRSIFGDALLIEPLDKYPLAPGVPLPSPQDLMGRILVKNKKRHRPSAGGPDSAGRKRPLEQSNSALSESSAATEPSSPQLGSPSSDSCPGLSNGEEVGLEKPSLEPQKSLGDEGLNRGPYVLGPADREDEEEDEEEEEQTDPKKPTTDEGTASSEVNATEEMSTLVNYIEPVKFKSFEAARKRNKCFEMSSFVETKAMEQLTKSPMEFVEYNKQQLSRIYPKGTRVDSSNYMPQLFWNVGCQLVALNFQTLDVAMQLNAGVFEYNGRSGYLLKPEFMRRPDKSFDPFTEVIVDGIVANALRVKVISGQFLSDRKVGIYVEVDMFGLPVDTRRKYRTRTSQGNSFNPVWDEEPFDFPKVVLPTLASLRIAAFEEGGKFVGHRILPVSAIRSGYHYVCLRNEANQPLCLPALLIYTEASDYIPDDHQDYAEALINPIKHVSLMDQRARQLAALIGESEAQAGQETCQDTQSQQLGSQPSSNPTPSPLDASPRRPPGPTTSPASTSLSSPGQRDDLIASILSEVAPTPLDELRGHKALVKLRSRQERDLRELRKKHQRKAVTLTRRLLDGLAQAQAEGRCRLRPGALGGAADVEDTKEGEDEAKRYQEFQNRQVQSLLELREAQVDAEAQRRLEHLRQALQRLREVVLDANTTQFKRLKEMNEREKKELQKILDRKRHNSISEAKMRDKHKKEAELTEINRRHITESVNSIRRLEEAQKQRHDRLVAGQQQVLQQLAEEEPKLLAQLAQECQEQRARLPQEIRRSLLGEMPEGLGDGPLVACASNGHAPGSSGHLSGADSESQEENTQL
# PLC-gamma1 inh = PLC-gamma1 (human) inhibition, primary screen; AID 720700; P19174; 370,000 compounds, 0.84% hits; inhibition, % at 12.2 µM; purified PLC-gamma1, fluorogenic substrate, fluorescence; in the data active = inhibition above about 9.5%
# PvdQ acylase = P. aeruginosa PvdQ acylase inhibition; 340,000 compounds, 0.063% hits; inhibition, % at 10 µM; AID 488965; purified PvdQ acylase, fluorescence plate reader; in the data active = inhibition above about 30%, passing the limit was not always enough;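 also: 0% = vehicle neutral wells and 100% = reference inhibitor wells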
# IMP-1 inhibitor = inhibitors of Pseudomonas aeruginosa IMP-1 metallo-beta-lactamase. purified IMP-1, nitrocefin hydrolysis, epi-absorbance fluorescence. inhibition, % at 5.6 µM. 290,000 compounds, 0.45% hits;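 active = inhibition above the mean plus 3 SD of all compounds in the same screening run, cut at about 4.5% in these data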;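 also: 0% = IMP-1 with DMSO and 100% = DMSO wells lacking enzyme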
#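 System: purified recombinant IMP-1 beta-lactamase. Medium: Zinc- and detergent-supplemented HEPES buffer, pH 7.1. Compound: one 5.6 µM dose […]. Schedule: 15 min preincubation plus 25 min reaction at 25 °C. Technique: Epi-absorbance fluorescence, 480 nm excitation, 530 nm emission.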
# PLCg1 ctr = inhibits human PLC-gamma1 in PLC-beta3 counter-screen; shares compounds with PLC-gamma1 inh; purified PLC-gamma1, fluorogenic substrate, fluorescence; inhibition, % at 12.3 µM; 3,300 compounds, 3.1% hits; in the data active = inhibition above about 9.5%
# PLCbeta3 conf = human PLC-beta3 inhibition, confirmation; shares compounds with PLC-gamma1 inh; purified PLC-beta3, fluorogenic substrate fluorescence; inhibition, % at 12.3 µM; 3,300 compounds, 1% hits
# * hit, by the source's call; x = no result shown. Rule as the data show it, unless noted: active = inhibition above about 11%; inactive = the rest.
SMILES,VIM-2 inh,PLCb3 inh,PLC-gamma1 inh,PvdQ acylase,IMP-1 inhibitor,PLCg1 ctr,PLCbeta3 conf
CC1CCN(N=Nc2nc3c([nH]2)c(=O)n(C)c(=O)n3C)CC1,x,8.3,9.9*,1.3,x,-1.8,3.2
Cc1cc(=O)[nH]c(SCC(=O)Nc2ccc(C)c(S(=O)(=O)N3CCCCC3)c2)n1,-1.1,-1.5,12.2*,-9.0,-1.2,-2.8,-1.4
CC(C)(C)NC(=O)[C@@H](c1cccnc1)N(C(=O)c1ccco1)c1ccc(C(C)(C)C)cc1,x,-0.4,2.1,x,x,x,x
O=C(NCCc1ccccc1)OCc1cn(Cc2cccc(Cl)c2)nn1,x,-0.2,-3.0,x,x,x,x
COc1ccc(Nc2nc(NCCCN3CCOCC3)nc(N)c2[N+](=O)[O-])cc1,1.4,2.4,6.8,3.7,-2.4,x,x
CCOc1ccccc1OCC(=O)OCc1csc(CC(=O)Nc2ccccc2C)n1,x,-6.0,1.1,-2.3,x,x,x
O=c1c2ccccc2[nH]n1[C@@H](Cc1ccccc1)Cn1cc(-c2ccc(-c3ccccc3)cc2)nn1,x,-8.7,-7.6,x,x,x,x
CN1OC[C@@H]2CN(C(=S)Nc3cc(C(F)(F)F)cc(C(F)(F)F)c3)[C@H](c3ccccc3Br)C[C@@H]21,x,1.7,1.5,x,x,x,x
O=[N+]([O-])c1ccc(N2CCN(Cc3ccc([N+](=O)[O-])o3)CC2)cc1,-0.8,-0.2,9.8*,-18.7,-3.0,0.7,1.7
CCOc1ccc(CCNC(=O)c2cc3ccsc3n2C)cc1OCC,x,2.3,6.6,x,x,x,x
O=P(Cc1cc[n+]([O-])cc1)(c1ccccc1)c1ccccc1,-0.6,11.3*,6.5,5.7,-1.4,-2.7,0.8
CCCC[C@H]1C2CC(OC(=O)Nc3ccc(F)cc3)C(C2)[C@H]2CCCCN21 (stereo partly specified),x,-0.3,-0.5,x,x,x,x
CCc1ccc(Nc2nnc(SCC(=O)Nc3cccc(S(=O)(=O)NC4=NCCCCC4)c3)s2)cc1,-3.3,2.9,9.7*,-6.6,-4.1,-4.3,-4.2
O=[N+]([O-])c1cccnc1SCc1ccccc1,-1.3,0.4,15.0*,-14.0,-3.1,2.2,0.3
COc1ccc(CNC(=O)O[C@H]2CC[C@@]34CCCN3C(=O)CCC[C@H]4[C@H]2C)cc1OC,x,1.5,0.0,x,x,x,x
Oc1ccc(-c2csc(Nc3ncccn3)n2)cc1,0.7,-4.3,-1.2,-6.0,-2.1,x,x
Cc1cc(C)n2nc(-c3ccc(Cl)cc3)cc2n1,-0.4,-85.5,-56.2,-13.0,-1.3,x,x
Cc1cc2n(n1)SC(Nc1ccc(F)cc1)N2 (stereo unspecified),-2.8,3.7,10.4*,8.0,-2.1,-7.4,-4.0
O=c1[nH]n2c(=O)c3c([nH]c2c1N=Nc1cccc(Cl)c1)CCC3,-2.9,7.3,10.0*,16.1,-4.2,4.5,-0.7
CC(C)CC(=O)Nc1c2c(nn1-c1ccc(F)cc1)CSC2,-4.4,12.4*,8.7,1.8,-5.3,-6.6,-5.3
CCCCCCCCNC(=O)C1CSCCS(=O)(=O)N1Cc1ccc(OC)cc1 (stereo unspecified),x,3.8,-1.6,x,x,x,x
CCCOc1nccc2c1n(C)c(=O)n2C,x,2.6,0.3,x,x,x,x
CC(=O)NC12CC3CC(C1)CC(C(=O)N(C)Cc1cccc(Cl)c1Cl)(C3)C2,-2.4,-3.1,13.2*,-12.8,-3.3,-4.7,-1.7
COc1ccc(NC(=S)N(CCCN2CCCC2)Cc2cccs2)cc1,-3.5,-0.5,-0.7,-11.5,-5.2,x,x
CCOC(=O)c1sc(-c2ccccc2)cc1NC(=O)CSc1nnnn1C,-2.6,3.2,13.2*,-10.0,-4.2,-6.0,-2.9
SMILES,VIM-2 inh,PLCb3 inh,PLC-gamma1 inh,PvdQ acylase,IMP-1 inhibitor,PLCg1 ctr,PLCbeta3 conf
COC(=O)C(Cc1ccc(O)cc1)NC(=O)C(C)NC(=O)c1ccc(C(C)(C)C)cc1 (stereo unspecified),-4.5,2.1,9.7*,1.1,-2.6,5.6,-14.4
CCC(C#Cc1ccccc1)NCc1ccc(OC)cc1OC (stereo unspecified),x,5.8,6.7,x,x,x,x
COc1ccc(/C=C2\CCC(C3CCCC3)C2=O)cc1 (stereo unspecified),0.6,-5.4,10.0*,-6.3,-2.2,2.0,3.6
Cc1ccc(C2OC(=O)c3ccccc32)cc1 (stereo unspecified),-1.4,3.1,9.6*,3.0,-0.7,-1.9,-0.4
CCOP(=O)(OCC)C(Nc1cccc(C(F)(F)F)c1)c1ccc(Br)cc1 (stereo unspecified),-0.8,11.5*,8.0,x,-1.9,-7.9,-9.2
CC[C@H]1C=C[C@@H](C(=O)NS(=O)(=O)c2ccc(C)cc2)N(C(C)=O)C1,x,-15.2,40.6*,x,x,38.3*,-14.6
O=C(CCc1ccccc1)N[C@H]1[C@@H](OC(=O)c2ccc([N+](=O)[O-])cc2)CCC[C@]12C(=O)N(Cc1ccccc1)c1ccccc12,x,3.9,-0.4,x,x,x,x
O=C(O)c1cccc(S(=O)(=O)NCC2COc3ccccc3O2)c1 (stereo unspecified),x,1.2,9.8*,0.6,x,-8.2,-2.3
CCn1c(NCc2ccccc2NS(=O)(=O)c2ccc(C)cc2)nc2ccccc21,-3.4,12.3*,8.9,-4.3,-4.2,-0.1,0.2
COc1ccc(OCCCC(=O)Nc2ccc(N3CCOCC3)cc2)cc1,-2.0,0.4,0.1,8.2,-3.2,x,x
CCn1c(Cc2cccs2)nnc1SCC(=O)Nc1cccc2ccccc12,x,-1.9,-0.1,x,x,x,x
CCCCCCCCN1C(=O)[C@@H](CC(=O)NCc2ccc(OC)c(OC)c2)C[C@@]2(C(=O)OC)C1=C[C@H](C(C)C)O[C@@H]2C1CC1,x,7.1,-1.2,x,x,x,x
Cc1cc(C)n(-c2nc3ccccc3c(=O)n2OC2CCCCC2)n1,-0.8,14.6*,4.9,-0.9,-2.2,-8.2,-4.8
CCCCCCCCCC(=O)N/N=C/c1ccc(C)s1,-1.9,3.5,10.2*,-11.7,0.0,-8.1,-7.2
O=S1(=O)CC(c2ccccc2)=NN=C(c2ccccc2)C1,x,10.8*,9.5,x,x,-1.4,-4.3
Cc1ccc([N+](=O)[O-])cc1S(=O)(=O)Nc1cccc(S(=O)(=O)NC2=NCCC2)c1,x,7.1,9.6*,-23.2,x,-4.6,-3.0
Cc1c[nH]c2cccc(-c3c(Cl)cccc3Cl)c12,x,-5.5,1.7,x,x,x,x
COC(=O)C[C@@H]1CC[C@H]2[C@H](COc3ccc(NC(=O)Nc4cccc(C#N)c4)cc3C(=O)N2C)O1,x,2.0,1.7,x,x,x,x
Cc1cc(/C=C(\C#N)C(=O)Nc2ccc(Cl)cc2)c(C)n1-c1ccc(N2CCOCC2)c([N+](=O)[O-])c1,-6.9,6.7,13.6*,-1.8,-2.5,3.4,3.8
O=C(c1cccc(S(=O)(=O)N2CCCCC2)c1)N(CCc1ccccc1)Cc1ccccc1,x,-2.1,1.8,-10.9,x,x,x
CC(C)(C)NC(=O)CCCCCCCC(=O)NC(C)(C)C,-3.9,11.4*,13.2*,-15.4,-2.1,-6.0,-1.4
Cc1ccccc1CNC1CCCCC1,0.1,11.8*,5.4,11.4,-1.6,-4.0,-1.0
